Assay type in all cases: functional
Assay [1] concerns Streptococcus pneumoniae. Put plainly: Antibacterial activity against erythromycin-resistant Streptococcus pneumoniae mef S 3427 by broth microdilution method. On the technique in general: Broth dilution looks for growth in wells or tubes with falling amounts of substance.
Assay [2] deals with Haemophilus influenzae. Put plainly: Antibacterial activity against Haemophilus influenzae 49247 by broth microdilution method. Put shortly: (§1)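 In vitro activity was read as the minimum inhibitory concentration (MIC) by broth microdilution and reported in μg/mL. The S. pneumoniae panel included erythromycin-resistant strains carrying mef or erm genes. Telithromycin and clarithromycin were run as comparators in every assay.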

The test system of assay [3] is Staphylococcus epidermidis. Put plainly: Antibacterial activity against Staphylococcus epidermidis f50654 by broth microdilution method. The procedure, abridged: as §1
The test system of assay [4] is Staphylococcus aureus. Description: Antibacterial activity against Staphylococcus aureus 29213 by broth microdilution method. Conditions: ATCC29213. Put shortly:
as §1

For assay [5], the system named is Staphylococcus epidermidis. Description: Antibacterial activity against Staphylococcus epidermidis 14990 by broth microdilution method. The procedure, abridged:
as §1

Assay [6] concerns Streptococcus pneumoniae. Put plainly: Antibacterial activity against Streptococcus pneumoniae 280-962 by broth microdilution method. Put shortly: as §1
The test system of assay [7] is Enterococcus faecalis. Put plainly: Antibacterial activity against Enterococcus faecalis 29212 by broth microdilution method. Put shortly:
as §1

A further assay concerns Streptococcus pyogenes. Description: Antibacterial activity against Streptococcus pyogenes 8668 by broth microdilution method. Put shortly:
as §1

For assay [8], the system named is Enterococcus faecalis. Put plainly: Antibacterial activity against Enterococcus faecalis bc11148-2 by broth microdilution method. Put shortly:
as §1

The subject of assay [9] is Streptococcus pneumoniae. Put plainly: Antibacterial activity against erythromycin-resistant Streptococcus pneumoniae erm 6849 by broth microdilution method.
Assay [10] deals with Streptococcus pneumoniae. Description: Antibacterial activity against Streptococcus pneumoniae 297-749 by broth microdilution method. Put shortly: as §1
The subject of assay [11] is Staphylococcus aureus. Put plainly: Antibacterial activity against Staphylococcus aureus 33591 by broth microdilution method. Put shortly: as §1
The test system of assay [12] is Streptococcus pneumoniae. Description: Antibacterial activity against Streptococcus pneumoniae 49619 by broth microdilution method. The procedure, abridged:
as §1

The test system of assay [13] is Streptococcus pneumoniae. Put plainly: Antibacterial activity against erythromycin-resistant Streptococcus pneumoniae mef 5654 by broth microdilution method.
Assay [14] relates to Haemophilus influenzae. Description: Antibacterial activity against Haemophilus influenzae 2762 by broth microdilution method. The procedure, abridged:
as §1

Converted amounts (≈) assume the structure as drawn.

As for `CC[C@H]1OC(=O)[C@H](C)C(=O)[C@H](C)[C@@H](O[C@@H]2O[C@H](C)C[C@H](N(C)C)[C@H]2O)[C@](C)(OC)C[C@@H](C)C(=O)[C@H](C)[C@@H]2[C@@H]1OC(=O)N2CCCCn1cnc2ncccc21`, the MIC was 0.4 mg/L (≈ 0.518 µM) in the assay on Streptococcus pneumoniae [1]; 3.13 mg/L (≈ 4.05 µM) in the assay with Haemophilus influenzae [2]; 0.4 mg/L (≈ 0.518 µM) in assay [3]; 0.4 mg/L (≈ 0.518 µM) in the assay with Staphylococcus aureus [4]; 0.4 mg/L (≈ 0.518 µM) in assay [5]; ≤ 0.05 mg/L in the assay with Streptococcus pneumoniae [6]. Moreover, the MIC in the assay on Enterococcus faecalis [7] is 0.1 mg/L (≈ 0.13 µM); with Streptococcus pyogenes, ≤ 0.05 mg/L; in the assay with Enterococcus faecalis [8] it was > 50 mg/L; in the assay on Streptococcus pneumoniae [9], 0.78 mg/L (≈ 1.01 µM); with Streptococcus pneumoniae [10] it was ≤ 0.05 mg/L; in the assay on Staphylococcus aureus [11], > 50 mg/L. The figures for the MIC with Streptococcus pneumoniae [12] and against Streptococcus pneumoniae [13] were ≤ 0.05 mg/L and 3.13 mg/L (≈ 4.05 µM), respectively.
Turning to `CC[C@H]1OC(=O)[C@H](C)C(=O)[C@H](C)[C@@H](O[C@@H]2O[C@H](C)C[C@H](N(C)C)[C@H]2O)[C@](C)(OC)C[C@@H](C)C(=O)[C@H](C)[C@@H]2[C@@H]1OC(=O)N2CCCCc1ccc(-c2cncnc2)s1`, the MIC is 3.13 mg/L (≈ 3.84 µM) against Haemophilus influenzae [14]; 12.5 mg/L (≈ 15.3 µM) in the assay on Haemophilus influenzae [2]; 0.2 mg/L (≈ 0.245 µM) in [3]; 0.2 mg/L (≈ 0.245 µM) against Staphylococcus aureus [4]; 0.2 mg/L (≈ 0.245 µM) in assay [5]; ≤ 0.05 mg/L with Streptococcus pneumoniae [6]. Besides, the MIC against Enterococcus faecalis [7] was ≤ 0.05 mg/L; with Streptococcus pyogenes, ≤ 0.05 mg/L; against Enterococcus faecalis [8] it was > 50 mg/L; in the assay with Streptococcus pneumoniae [9] it was > 50 mg/L; in the assay with Streptococcus pneumoniae [10], ≤ 0.05 mg/L; in the assay with Staphylococcus aureus [11] it was > 50 mg/L. Also, the MIC was ≤ 0.05 mg/L against Streptococcus pneumoniae [12] and 0.4 mg/L (≈ 0.491 µM) against Streptococcus pneumoniae [13].
On to `CC[C@H]1OC(=O)[C@H](C)C(=O)[C@H](C)[C@@H](O[C@@H]2O[C@H](C)C[C@H](N(C)C)[C@H]2O)[C@](C)(OC)C[C@@H](C)C(=O)[C@H](C)[C@@H]2[C@@H]1OC(=O)N2CCCCc1ncc(-c2ccccc2)s1`, for which the MIC came to 3.13 mg/L (≈ 3.84 µM) in the assay on Haemophilus influenzae [14]; 0.1 mg/L (≈ 0.123 µM) in the assay on Streptococcus pneumoniae [1]; 12.5 mg/L (≈ 15.4 µM) in the assay on Haemophilus influenzae [2]; 0.4 mg/L (≈ 0.491 µM) in assay [3]; 0.78 mg/L (≈ 0.958 µM) against Staphylococcus aureus [4]; 0.78 mg/L (≈ 0.958 µM) in [5]. Moreover, the MIC against Streptococcus pneumoniae [6] was ≤ 0.05 mg/L; against Enterococcus faecalis [7] it was 0.4 mg/L (≈ 0.491 µM); in the assay with Streptococcus pyogenes, 0.2 mg/L (≈ 0.246 µM); in the assay on Enterococcus faecalis [8], 6.25 mg/L (≈ 7.68 µM); in the assay with Streptococcus pneumoniae [9] it was 25 mg/L (≈ 30.7 µM); against Streptococcus pneumoniae [10], ≤ 0.05 mg/L. Also, the MIC against Staphylococcus aureus [11] is > 50 mg/L; against Streptococcus pneumoniae [12], ≤ 0.05 mg/L; in the assay on Streptococcus pneumoniae [13] it was 1.56 mg/L (≈ 1.92 µM).
`CC[C@H]1OC(=O)[C@H](C)C(=O)[C@H](C)[C@@H](O[C@@H]2O[C@H](C)C[C@H](N(C)C)[C@H]2O)[C@](C)(OC)C[C@@H](C)C(=O)[C@H](C)[C@@H]2[C@@H]1OC(=O)N2CCCCc1ccc2ccccc2n1`: the MIC in the assay with Haemophilus influenzae [2] is 3.13 mg/L (≈ 4 µM); in assay [3] it was 0.2 mg/L (≈ 0.256 µM); in the assay on Staphylococcus aureus [4] it was 0.4 mg/L (≈ 0.512 µM); in [5], 0.2 mg/L (≈ 0.256 µM); against Streptococcus pneumoniae [6], ≤ 0.05 mg/L; with Enterococcus faecalis [7], ≤ 0.05 mg/L. Also, the MIC with Streptococcus pyogenes is ≤ 0.05 mg/L; against Enterococcus faecalis [8] it was 3.13 mg/L (≈ 4 µM); against Streptococcus pneumoniae [9], 25 mg/L (≈ 32 µM); against Streptococcus pneumoniae [10], ≤ 0.05 mg/L; against Staphylococcus aureus [11], > 50 mg/L; with Streptococcus pneumoniae [12], ≤ 0.05 mg/L. In addition, the MIC in the assay with Streptococcus pneumoniae [13] turned out to be 0.2 mg/L (≈ 0.256 µM).
Turning to `CC[C@H]1OC(=O)[C@H](C)C(=O)[C@H](C)[C@@H](O[C@@H]2O[C@H](C)C[C@H](N(C)C)[C@H]2O)[C@](C)(OC)C[C@@H](C)C(=O)[C@H](C)[C@@H]2[C@@H]1OC(=O)N2CCCCc1ncc(-c2cccc(N)c2)s1`, the MIC against Haemophilus influenzae [14] was 1.56 mg/L (≈ 1.88 µM); with Haemophilus influenzae [2] it was 6.25 mg/L (≈ 7.54 µM); in [3], 0.2 mg/L (≈ 0.241 µM); against Staphylococcus aureus [4] it was 0.4 mg/L (≈ 0.482 µM); in assay [5] it was 0.4 mg/L (≈ 0.482 µM); against Streptococcus pneumoniae [6], ≤ 0.05 mg/L. Moreover, the MIC in the assay with Enterococcus faecalis [7] was 0.2 mg/L (≈ 0.241 µM); in the assay with Streptococcus pyogenes, ≤ 0.05 mg/L; in the assay with Enterococcus faecalis [8] it was 3.13 mg/L (≈ 3.78 µM); against Streptococcus pneumoniae [9], 50 mg/L (≈ 60.3 µM); in the assay on Streptococcus pneumoniae [10] it was ≤ 0.05 mg/L; with Staphylococcus aureus [11], > 50 mg/L. Besides, the MIC against Streptococcus pneumoniae [12] is ≤ 0.05 mg/L; in the assay on Streptococcus pneumoniae [13] it was 0.78 mg/L (≈ 0.941 µM).
For the compound `CC[C@H]1OC(=O)[C@H](C)C(=O)[C@H](C)[C@@H](O[C@@H]2O[C@H](C)C[C@H](N(C)C)[C@H]2O)[C@](C)(OC)C[C@@H](C)C(=O)[C@H](C)[C@@H]2[C@@H]1OC(=O)N2CCCCn1ccc2c(N)cccc21`, the MIC against Haemophilus influenzae [14] is 1.56 mg/L (≈ 1.99 µM); in the assay on Haemophilus influenzae [2], 3.13 mg/L (≈ 3.99 µM); in assay [3] it was 0.78 mg/L (≈ 0.994 µM); against Staphylococcus aureus [4] it was 0.2 mg/L (≈ 0.255 µM); in assay [5] it was 0.4 mg/L (≈ 0.51 µM); with Streptococcus pneumoniae [6], ≤ 0.05 mg/L. Also, the MIC is ≤ 0.05 mg/L against Enterococcus faecalis [7]; ≤ 0.05 mg/L in the assay on Streptococcus pyogenes; 6.25 mg/L (≈ 7.96 µM) in the assay with Enterococcus faecalis [8]; 25 mg/L (≈ 31.8 µM) with Streptococcus pneumoniae [9]; ≤ 0.05 mg/L with Streptococcus pneumoniae [10]; > 50 mg/L with Staphylococcus aureus [11]. Moreover, the values for the MIC with Streptococcus pneumoniae [12] and in the assay on Streptococcus pneumoniae [13] were 0.1 mg/L (≈ 0.127 µM) and 0.78 mg/L (≈ 0.994 µM), respectively.

Source of the values: ChEMBL document CHEMBL1148671, “Synthesis and antibacterial activity of C12 des-methyl ketolides” (2006).
